Measured values: ChEMBL document CHEMBL1131232, “New azole antifungals. 3. Synthesis and antifungal activity of 3-substituted-4(3H)-quinazolinones” (J Med Chem, 1998)
≈ marks a conversion by molar mass, not a printed value.

Tests used:
Format in all cases: functional
[1] = In vitro antifungal activity against 6 filamentous fungi; settings: read-out: MIC
Procedure, shortened: (§1)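 Agar dilution on Kimmig's agar with 0.5% glycerol, using ATCC strains or clinical isolates. Drug stocks were 800 μg/mL in 50% ethanol, tested as 2-fold dilutions from 80 to 0.03 μg/mL. Inocula were 10⁵ cfu/mL. […] Geometric means took >80 as 160 and ≤0.03 as 0.03.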

[2] = In vitro for antifungal activity against 10 yeasts; settings: read-out: MIC; procedure, shortened: as §1
Candida albicans [3] = experiment: In vivo antifungal activity against murine candidosis model after peroral administration with 1 mg/kg at various time intervals. (percent protection for 100% mortality with fluconazole-treated group.); settings: route oral
Procedure, shortened: (§2)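 Groups of 10 male mice were infected iv with 0.2 mL of C. albicans at 2 to 8×10^7 cfu/mL. Drug was given orally as a suspension in 1% Tween + 0.2% carboxymethylcellulose at 1, 4 and 24 h post-infection; controls got vehicle only. Survival was scored on days 3, 5, 7 and 9. Read-out was % survival on the day all untreated controls died, or on the day all mice given fluconazole at the same dose died.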

Candida albicans [4] = experiment: In vivo antifungal activity against murine candidosis model after peroral administration with 1 mg/kg at various time intervals. (percent protection for 100% mortality with untreated group); settings: route oral; procedure, shortened: as §2
Candida albicans [5] = experiment: In vivo antifungal activity against murine candidosis model after peroral administration with 2.5 mg/kg at various time intervals. (percent protection for 100% mortality with untreated group); settings: route oral; procedure, shortened: as §2
Candida albicans [6] = experiment: In vivo antifungal activity against murine candidosis model after peroral administration with 2.5 mg/kg at various time intervals. (percent protection for 100% mortality with fluconazole-treated group.); settings: route oral; procedure, shortened: as §2
Candida albicans [7] = experiment: In vivo antifungal activity against murine candidosis model after peroral administration with 0.5 mg/kg at various time intervals. (percent protection for 100% mortality with fluconazole-treated group.); settings: route oral; procedure, shortened: as §2
Candida albicans [8] = experiment: In vivo antifungal activity against murine candidosis model after peroral administration with 0.5 mg/kg at various time intervals. (percent protection for 100% mortality with untreated group); settings: route oral; procedure, shortened: as §2

SMILES	MIC [1]	MIC [2]	Protection (Candida albicans [3])	Protection (Candida albicans [4])	Protection (Candida albicans [5])	Protection (Candida albicans [6])	Protection (Candida albicans [7])	Protection (Candida albicans [8])
C[C@@H](n1cnc2cc(C(N)=O)ccc2c1=O)[C@](O)(Cn1cncn1)c1ccc(F)cc1F	> 80 µg/mL	25 µg/mL (≈ 56.8 µM)	–	–	–	–	–	–
Cc1cccc2ncn([C@H](C)[C@](O)(Cn3cncn3)c3ccc(F)cc3F)c(=O)c12	40 µg/mL (≈ 97.2 µM)	2.6 µg/mL (≈ 6.32 µM)	0%	0%	–	–	–	–
C[C@@H](NC(=O)c1ccc(Cl)cc1NC=O)[C@](O)(Cn1cncn1)c1ccc(F)cc1F	0.9 µg/mL (≈ 2 µM)	0.3 µg/mL (≈ 0.667 µM)	–	–	0%	0%	–	–
C[C@@H](NC(=O)c1ccc(Cl)cc1N)[C@](O)(Cn1cncn1)c1ccc(F)cc1F	8.9 µg/mL (≈ 21.1 µM)	3.7 µg/mL (≈ 8.77 µM)	–	–	20%	0%	–	–
C[C@@H](n1cnc2cc(NN)ccc2c1=O)[C@](O)(Cn1cncn1)c1ccc(F)cc1F	> 80 µg/mL	15 µg/mL (≈ 35.1 µM)	–	–	–	–	–	–
C[C@@H](n1cnc2cc(C#N)ccc2c1=O)[C@](O)(Cn1cncn1)c1ccc(F)cc1F	3.5 µg/mL (≈ 8.29 µM)	0.8 µg/mL (≈ 1.89 µM)	0%	10%	–	–	–	–
C[C@@H](n1cnc2cccc(Cl)c2c1=O)[C@](O)(Cn1cncn1)c1ccc(F)cc1F	71 µg/mL (≈ 164 µM)	3.1 µg/mL (≈ 7.18 µM)	0%	0%	–	–	–	–
C[C@@H](n1cnc2cc(Sc3ccccc3)ccc2c1=O)[C@](O)(Cn1cncn1)c1ccc(F)cc1F	2 µg/mL (≈ 3.96 µM)	0.7 µg/mL (≈ 1.38 µM)	–	–	–	–	0%	0%
C[C@@H](n1cnc2cc(NCc3ccccc3)ccc2c1=O)[C@](O)(Cn1cncn1)c1ccc(F)cc1F	11 µg/mL (≈ 21.9 µM)	1.2 µg/mL (≈ 2.39 µM)	–	–	–	–	0%	40%
C[C@@H](n1cnc2cc(C(F)(F)F)ccc2c1=O)[C@](O)(Cn1cncn1)c1ccc(F)cc1F	2.2 µg/mL (≈ 4.73 µM)	0.7 µg/mL (≈ 1.5 µM)	–	–	–	–	60%	100%
C[C@@H](n1cnc2cc(N3CCOCC3)ccc2c1=O)[C@](O)(Cn1cncn1)c1ccc(F)cc1F	35 µg/mL (≈ 72.5 µM)	1.9 µg/mL (≈ 3.94 µM)	–	–	–	–	0%	20%
Cc1nc2cc(Cl)ccc2c(=O)n1[C@H](C)[C@](O)(Cn1cncn1)c1ccc(F)cc1F	36 µg/mL (≈ 80.7 µM)	6.6 µg/mL (≈ 14.8 µM)	–	–	–	–	–	–
C[C@@H](n1cnc2cc(C(=N)NS(N)(=O)=O)ccc2c1=O)[C@](O)(Cn1cncn1)c1ccc(F)cc1F	> 80 µg/mL	40 µg/mL (≈ 77.1 µM)	–	–	–	–	0%	0%
C[C@@H](N1CNc2cc(Cl)ccc2C1=O)[C@](O)(Cn1cncn1)c1ccc(F)cc1F	2.8 µg/mL (≈ 6.45 µM)	0.8 µg/mL (≈ 1.84 µM)	–	–	30%	0%	–	–
C[C@@H](n1cnc2ccc(F)cc2c1=O)[C@](O)(Cn1cncn1)c1ccc(F)cc1F	> 80 µg/mL	2.4 µg/mL (≈ 5.78 µM)	0%	0%	–	–	–	–
C[C@@H](n1cnc2cc(F)c(F)cc2c1=O)[C@](O)(Cn1cncn1)c1ccc(F)cc1F	70 µg/mL (≈ 162 µM)	1.7 µg/mL (≈ 3.92 µM)	0%	10%	–	–	–	–
C[C@@H](n1cnc2cc(N(C)C)c(F)cc2c1=O)[C@](O)(Cn1cncn1)c1ccc(F)cc1F	22 µg/mL (≈ 48 µM)	1.4 µg/mL (≈ 3.05 µM)	0%	0%	–	–	–	–
C[C@@H](n1cnc2cc(-n3cncn3)ccc2c1=O)[C@](O)(Cn1cncn1)c1ccc(F)cc1F	80 µg/mL (≈ 172 µM)	6.6 µg/mL (≈ 14.2 µM)	–	–	–	–	<50%	70%
CCC(CC)n1ncn(-c2ccc(N3CCN(c4ccc5ncn([C@H](C)[C@](O)(Cn6cncn6)c6ccc(F)cc6F)c(=O)c5c4)CC3)cc2)c1=O	28 µg/mL (≈ 39.4 µM)	3.7 µg/mL (≈ 5.21 µM)	–	–	–	–	0%	0%
C[C@@H](n1cnc2cc(Oc3ccc(Cl)cc3)ccc2c1=O)[C@](O)(Cn1cncn1)c1ccc(F)cc1F	7.1 µg/mL (≈ 13.6 µM)	0.7 µg/mL (≈ 1.34 µM)	–	–	–	–	80%	100%
C[C@@H](n1cnc2cc(N3CCN(C)CC3)ccc2c1=O)[C@](O)(Cn1cncn1)c1ccc(F)cc1F	> 80 µg/mL	19 µg/mL (≈ 38.3 µM)	–	–	–	–	0%	20%
C[C@@H](n1cnc2ccc(Br)cc2c1=O)[C@](O)(Cn1cncn1)c1ccc(F)cc1F	45 µg/mL (≈ 94.5 µM)	1.6 µg/mL (≈ 3.36 µM)	0%	100%	–	–	–	–
C[C@@H](n1cnc2cc(OCC(F)(F)F)ccc2c1=O)[C@](O)(Cn1cncn1)c1ccc(F)cc1F	15 µg/mL (≈ 30.3 µM)	1 µg/mL (≈ 2.02 µM)	–	–	–	–	100%	100%
